Tested on: MS2 coat protein
Assay: apparent Kd, MS2 coat protein; higher = weaker binding; RNA-MaP array; FMN 200 µM where present
How it was run: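 Designs on Illumina sequencing-chip clusters, transcribed by stalled E. coli RNA polymerase, were exposed to SNAP-549-labelled MS2 coat protein in doubling steps from 0.7 or 1.5 nM up to 3 µM, without and then with constant ligand. The buffer held 100 mM Tris-HCl pH 7.5, 80 mM KCl, 4 mM MgCl2, BSA, DTT, yeast tRNA and Tween-20. Apparent Kd values are medians of filtered per-cluster binding-curve fits to green signal normalised to red-channel RNA signal and control-cluster median Fmax.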

[1] = designed as: OFF switch for flavin mononucleotide, no ligand
[2] = ligand present: flavin mononucleotide, designed as: OFF switch for flavin mononucleotide
[3] = designed as: ON switch for flavin mononucleotide, no ligand
[4] = ligand present: flavin mononucleotide, designed as: ON switch for flavin mononucleotide

Sequence	apparent Kd [1] [nM]	apparent Kd [2] [nM]	apparent Kd [3] [nM]	apparent Kd [4] [nM]
GAGAAGAGGGAAGGAUAUACAUGAGGAUCACCCAUGUAGAUAGGUAUAAUAGGUUGUUGUAGUAUGUAGAAGGUCCGGUUUGUU	18.9	22.5		
UGUCAUAAACAGAAGGGUAGUUGGGUUAUACAUGAGGAUCACCCAUGUAUUACAGGAUAUGUGUAAAGUUAUUAUUAAAGUAAA	12.6	13.8		
CGAUAACAUAGUUAUCCGUAGCGAACAUGAGGAUCACCCAUGUAGGAUAUGUUACUAAACUAGUAACAGAAGGACAUGAGUAUU	154	407		
GACAUCGCAGGAUAUUAUUGUUUGUACAUGAGGAUCACCCAUGUUAAUUGGGUUAAUGUUUAAGAAGGGCGGUGUC	642	557		
AAAAUCUAUUGAGGAUAUUCAUACACUACGUACGGAGAAGGCAAACAAUCAUGAGGACAUGAGGAUCACCCAUGUUGUGACCAU			17.6	10.6
CAGCUGAAAGUCAGGAUAUCUAGAGCUUCGGCUCUAGAGAAGGGACAUGAGGAUCACCCAUGUGGUCACAGCUG	1420	149		
UGCAGGUGAGGAUAUGCGGGCGAGCUAACAUAAGCAUCGAAGCAGAAGGCACAUGAGGAUCACCCAUGUAGUCC	18.9	28		
UUGCGGUAGGAGAAGGACAGAGGCGGAAACACAUACAUGAGGAUCACCCAUGUAGGAUAUCCUACCUAACGCGGACUCCUCCAG	5.85	6.43		
GUCGGGAUUACAUGAGGAUCACCCAUGUCAGAACGGGCAGUCAGAAGGUGCCAUUAGGGAGAGGGUAAGGAUAUGAUUUUUGGC			11.3	9.92
AAAACGUCAGGAUAUACAGAAGAGAUCACAAAAAAAAAAAAACAUGAGGAUCACCCAUGUAGAAGGGACAAAAA	138	188		
CGAUAAUAUAGUUAUCCGUAGCGAACAUGAGGAUCACCCAUGUAGGAUAUGUUACUAAACUAGUAACAGAAGGACAUGAGUCUU	28.5	178		
CAGCUUUACGAGGAUAUGGAAGGAGUCAACUUGCCAGAAGGUGUAACAUGAGGAUCACCCAUGUGGCCCGUGAC	66.1	69.4		
GGUGGACAUGAGGAUCACCCAUGUGAGGAUAUCGGCCGGUUCGUGGUGGCUGGCUUCUCGAGAAGGCGCAUAGU	55.8	65.7		
CCGGAAACGGGUAGCUGUACAUGAGGAUCACCCAUGUGAUCAUAGGAUAUGGAACCUAAUUGGUUCCAGAAGGAUGUCAGCUAC			237	598
UGAUUUCAUGUAGGAUAUGCAUGGCGAAGCUACGCAGAAGGACAUGAGGAUCACCCAUGUUUUAGCGUCUGAGUAUAGAUUCUA	140	158		
UACAUCAAUGAAGGAUAUCUAUAUCCAACAUGAGGAUCACCCAUGUUGAGGAUCACCCAUGUAAAGGAGAAGGUUAAUAUAACU			37.7	29.7
AACUGACGACGUCAGUUGCGUAGGCAGGAUAUACAUGAGGAUCACCCAUGUGCAUGAUGCUACGAGUAGAAGGGCCGAGGCGAU	6.15	11.2		
GUAGCAUACCGAGGAUAUUCAUCCGGAAACGGACAUGAGGAUCACCCAUGUGCAGAAAACUGCUGGGAGAAGGCGGAAUGCUAC			89.7	16.9
AGGUCAACCACAGGAUAUGGCUAGCAUAGCUAGCCAGAAGGGUGGUCAUAUCCAUGUAAAUACAUGAGGAUCACCCAUGUAUCC			209	79.8
ACAAAUCGAGGAUAUACAUGAGGAUCACCCAUGUGGAGUCCACUGCGCGGUUCUCAGCGUAGAAGGCGAAAACA	46.3	89.8		
GCGUUUGUAUCACAUGUAUUACAUGAGGAUCACCCAUGUUACUAGGAUAUGUAUUAGUAUUUUCAACAGAAGGAGUAAGAACGC	18.8	23.5		
UAUAUAUAGUAAGGAUAUGUAUAUACUUUAUAAACAGAAGGUACUGACAUGAGGAUCACCCAUGUUUUAGUGUGGGCAUGUAGA	75.9	102		
UGUCGGAGCAGAGGAUAUUACAUGAGGAUCACCCAUGUAUGAACCAAUAGCUGGAAACAGCAAUUUAAGAAGGCUGCUCCGACA	5.28	4.96		
AAUUGUCGUGAGGAUAUGUACGUUUUAGUAACGACAGAAGGCAUGACAUGAGGAUCACCCAUGUUGUAAUCUGG	82	429		
GUCAGCUCGUGAGGAUAUACAAAACUGCUUCGGCAGUGUAUUAAGAUCACAUGAGGAUCACCCAUGUAGAAGGCACGAGCUGAU	8.71	82.3		
UUAACUCAUGUAGGAUAUGCAUGGCGAAGCUACGCAGAAGGACAUGAGGAUCACCCAUGUUCUAGCGUCUGGAAACAGAUGCAA	67.9	359		
UGAGCGACCACAGGAUAUACUUGAGAAGACCGAGUAGAAGGGUGGAAGAGCAUGCAGUGACAUGAGGAUCACCCAUGUGGUUGG			97	65.8
UGACACUUGAGGGUCUCCCUUGACAUGAGGAUCACCCAUGUGCAGGAUAUACGUGUGAUGGUAUAGUAGAAGGGCACUCUAUGU	27.7	35.6		

Sequence	apparent Kd [1] [nM]	apparent Kd [2] [nM]	apparent Kd [3] [nM]	apparent Kd [4] [nM]
UGCCUUGAGUAGAAGGGCUGUGCUGUGGCACUGAGUCCUCUCGACAUGAGGAUCACCCAUGUAGAGCAGGAUAUACUCGGAUAA	5.78	7.3		
UCCUCGUAGUAGAAGGGCGGCCGAAAUCUGCACGCAGGAUAUACAUGAGGAUCACCCAUGUACUGAGCUGAAGAGCACUUGGAA	11.5	29.5		
GUGGUGCAUAUACGUGGAGGUACAUGAGGAUCACCCAUGUAAGAGGAUAUGCGGAUACUAGCUCAGCAGAAGGCUUACAAAUGA	13.1	51.5		
GUGGCACAUGAGGAUCACCCAUGUCAGGAUAUCGCGUGUUUUUUUUCGGCCGCGCGCGCGAGAAGGGACGUCUU	27.1	29.8		
UUUUUACAUGAGGAUCACCCAUGUGAGGAUAUGGAUUCGCUGGCCGUAGCCAGUGGAUCCAGAAGGCGCGUGAU	90	175		
GCCCGUGCGGAGGAUAUUGAUAUCCCAGUCUAUCAAGAAGGCUGCACAUGAGGAUCACCCAUGUGACCUGUGCU	18.8	51.7		
UUAAUAAUACAAGGAUAUCUAUUGUUCUUAAGACAUACAUGAGGAUCACCCAUGUUAAUAUAUAUAGAGAAGGUGUAUUUUCAG			27.2	20
GUUUUUUUUCAUGUACAUGAGGAACAUGAGGAUCACCCAUGUAGAAGGAAUUUUUUUAAGUUUAGUUAGGAUAUACAUAUAUUG	54.2	33.9		
UGAACUAUGUAGAAGGCCCUCAUGAAAAUGAAGGGAGGAUAUACAUGAGGAUCACCCAUGUGAAGAGCAAGAGGGUUUAACAGA	149	172		
GGUCUGACAUAAGGAUAUGCUCAGGAUAACUGAGCAGAAGGUAUGUGAAAACAUGAGGAUCACCCAUGUGAUCAAUACAGACCA			18.8	19.5
CCUGUAAUCCUAUAGGCUUGUUACAUGAGGAUCACCCAUGUCAAGGAUAUAACGUUAAGCUCAUGUUAGAAGGUGACAUGUGGU	164	58.6		
AAAAAGUGAGGAUAUACAUGAGGAUCACCCAUGUAAUAAAAAAAAAGGGUGGAAGAAAGUAGAAGGCACCAAAA	62.4	356		
UAACCAGUCCAGAAGGUGACGUCUGAAACUAGUCAAGGAUAUGGGUUGGUCCACGGUCGGCUACAUGAGGAUCACCCAUGUACC			32.8	8.33
ACUGGUCGAGGAUAUACAUUCGUGCUUCGGCACGUAAGGUCACAUGAGGAUCACCCAUGUAGAAGGCGACCAGU	40.1	207		
CUACAUGAGGAUCACCCAUGUGCACACCGGAUCGGUAUGCGCAGAAGGGCCAUGGAGAAAGCCAGGCAGGAUAUGCAAAGGGCU			258	176
ACAUGAGGAUCACCCAUGUUCACAUAGGAUAUUGAUUUUAUUGGUUUUAGAAUAGUAAUUAACCUCAAGAAGGAUGCCAGUUGU			11.1	9.31
UAGUGCGUUAGAGGAUAUUCUAAAAUAAAAUAAAAGACAUGAGGAUCACCCAUGUAUGUACAUGGGAAGAAGGCUGAUGUGCUA			438	51.4
UAUUAAUAAUAAGGAUAUACGUCACUGCUUCGGCAGUGUGGUAAGAUCACAUGAGGAUCACCCAUGUAGAAGGAAUAUAAAAUU	11.2	9.26		
AAGAAACAUGAGGAUCACCCAUGUGAGAAUAUGGGAGGAUAUACAAGGACGUAAGUCAAGGUAGAAGGCCUAAGAA			171	29.7
GGGUACAUCGGAGGAUAUCAUGUAAAUACAUGAGGAUCACCCAUGUCGAUGGAGACAUCGUAGAUUGAGAAGGCCGAUGUACCG			9.85	5.37
GGUUGGCGAGGAUAUACAUGAGGAUCACCCAUGUGGUCCUGUGGCUGGUCUUAACUUUGUAGAAGGCGCGGGUC	66	82.8		
GGUCGUCACAUAUACAUGAGGAUCACCCAUGUCAAAAGACAUGAGGAUAUGGAUCCUAAUUGGAUCCAGAAGGCAUGGACGACC			986	47.3
AUAUAAAUAUAGGAUAUCGAAUUUAUUAAUUAUCGAGAAGGAUAAACAUGAGGAUCACCCAUGUGGUAUCAUGG	366	336		
UUUGUUUAUGCAGGAUAUUGUAUUUUAUUACAUCAAGAAGGGCAUUACAUGAGGAUCACCCAUGUUAUCUUAUGGUUAACUAGU	20.8	21.3		
CGACAUUUAGGAUAUACGGUUAUUGAGGUUUUUGUUAGUCGACAUGAGGAUCACCCAUGUAGAAGGAAAUGAGU	34.6	49.4		
UGGAUCAUCGGAGGAUAUCAUGUAUAUACAUGAGGAUCACCCAUGUCGAUGGAGACAUCGGAGAUUGAGAAGGCCGAUGAUCCU			910	30.5
UUAGGCUGAAGAUCAAUUAAUUAACAUGAGGAUCACCCAUGUAAGGAUAUCAGCUCGAUUAGAGCUGAGAAGGUACAUGCAGCC	110	565		
